# Results pooled from the literature.
# Compare with care: the assays were run in different laboratories.
# Target: Mitogen-activated protein kinase kinase kinase 19 (MAP3K19, Homo sapiens, UniProt Q56UN5)
# One construct used (Q56UN5 1-1328): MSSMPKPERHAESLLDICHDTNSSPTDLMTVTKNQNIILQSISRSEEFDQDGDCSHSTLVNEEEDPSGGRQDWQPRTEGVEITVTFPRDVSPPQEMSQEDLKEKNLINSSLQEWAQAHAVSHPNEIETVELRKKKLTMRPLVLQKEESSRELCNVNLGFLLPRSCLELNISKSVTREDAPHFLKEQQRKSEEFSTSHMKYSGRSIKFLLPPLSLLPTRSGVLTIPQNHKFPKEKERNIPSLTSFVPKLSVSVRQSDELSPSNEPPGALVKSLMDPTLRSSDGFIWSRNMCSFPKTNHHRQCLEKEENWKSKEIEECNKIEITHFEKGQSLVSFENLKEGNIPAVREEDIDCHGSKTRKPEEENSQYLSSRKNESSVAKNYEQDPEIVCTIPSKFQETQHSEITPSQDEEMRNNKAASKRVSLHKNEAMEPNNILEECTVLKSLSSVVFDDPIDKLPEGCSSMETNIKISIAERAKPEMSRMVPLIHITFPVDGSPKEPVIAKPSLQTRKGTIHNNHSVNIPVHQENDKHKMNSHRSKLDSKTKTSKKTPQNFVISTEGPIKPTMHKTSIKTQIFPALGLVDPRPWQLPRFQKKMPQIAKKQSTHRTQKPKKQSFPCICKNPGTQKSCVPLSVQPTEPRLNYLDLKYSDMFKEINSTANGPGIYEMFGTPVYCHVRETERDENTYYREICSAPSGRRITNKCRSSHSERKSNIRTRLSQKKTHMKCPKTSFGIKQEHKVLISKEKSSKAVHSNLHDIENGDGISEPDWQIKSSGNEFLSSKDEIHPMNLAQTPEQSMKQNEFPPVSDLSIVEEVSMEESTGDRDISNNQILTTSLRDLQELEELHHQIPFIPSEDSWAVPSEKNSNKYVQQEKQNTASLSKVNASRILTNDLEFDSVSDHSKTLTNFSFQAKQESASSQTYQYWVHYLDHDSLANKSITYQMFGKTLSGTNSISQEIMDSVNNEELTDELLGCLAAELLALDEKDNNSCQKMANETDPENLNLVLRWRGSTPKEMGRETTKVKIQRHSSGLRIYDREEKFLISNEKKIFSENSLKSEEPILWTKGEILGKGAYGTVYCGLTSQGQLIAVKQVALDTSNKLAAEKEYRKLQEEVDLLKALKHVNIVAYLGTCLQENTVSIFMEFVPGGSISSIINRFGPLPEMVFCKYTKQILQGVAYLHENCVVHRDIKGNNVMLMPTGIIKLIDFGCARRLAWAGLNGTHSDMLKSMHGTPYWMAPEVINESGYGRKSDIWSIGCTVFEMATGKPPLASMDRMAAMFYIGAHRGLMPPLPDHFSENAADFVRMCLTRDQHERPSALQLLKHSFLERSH
read-out,technique,tested at,remaining binding [%],SMILES
binding,competition with immobilised ligand,1 µM,0,O=C(c1ccc(Nc2ncc(Cl)c(-c3ccc(Cl)s3)n2)cc1)N1CCC(N2CCCC2)CC1
binding,,1 µM,76,N[C@@H]1CCN(c2nccc(-c3cnn4ncccc34)n2)C1
binding,competition with immobilised ligand,1 µM,42,C=CC(=O)N1CCC(C(=O)NCC(=O)N2CCN(c3nc(-c4cnc(N)nc4C(F)F)nc(N4CCOCC4)n3)CC2)CC1
cell-free assay,competition with immobilised ligand,1 µM,100,Cc1cc(NC(=O)c2cccc(S(F)(F)(F)(F)F)c2)cc(-n2ccn3nc(-c4cccnc4)cc23)c1
binding,competition with immobilised ligand,1 µM,0.1,O=C(NCCCN1CCOCC1)c1ccc(Nc2nccc(-c3cc4ccccc4s3)n2)cc1
cell-free assay,competition with immobilised ligand,0.1 µM,89,O=C(NCCCC1CCCCC1)c1ccc(CNC(=O)c2cnn(-c3ccccc3)c2C(F)(F)F)cc1
binding,,1 µM,75,Cc1cnn2ncc(-c3ccnc(N(C)C)n3)c2c1
cell-free assay,competition with immobilised ligand,1 µM,79,Cc1nc(C2CCN(C(=O)c3ccc(OC(F)(F)F)cc3N)CC2)c2ncc(N3CCN(C)CC3)cc2n1
binding,competition with immobilised ligand,1 µM,32,COc1cnc(Nc2cccc(S(N)(=O)=O)c2)nc1N1CCN(c2ccccc2)C(=O)C1
binding,competition with immobilised ligand,1 µM,0,Cc1cnc(Nc2ccc(C(=O)N3CCC(N4CCCC4)CC3)cc2)nc1-c1cc2ccccc2s1
binding,,1 µM,69,CN(C)c1ncc(F)c(-c2cnn3ncccc23)n1
binding,competition with immobilised ligand,1 µM,71,COc1cnc(Nc2cccc(S(N)(=O)=O)c2)nc1N1CCN(c2ccccc2)CC1
binding,competition with immobilised ligand,0.1 µM,47,C[C@@H](c1ccc(-n2cnc3c(N)ncnc32)cc1)N1CCc2nn(C)c(Cc3ccccc3)c2C1=O
binding,,1 µM,89,F[C@@H]1CCN(c2nccc(-c3cnn4ncccc34)n2)C1
cell-free assay,competition with immobilised ligand,5 µM,81,COc1ncc2cc3ccccc3nc2c1C#N
cell-free assay,competition with immobilised ligand,1 µM,64,CO[C@H]1CC[C@H](CNc2ccc(S(=O)(=O)NC(=O)c3ccc(N4CCN(CC5=C(c6ccc(Cl)cc6)CC(C)(C)CC5)CC4)cc3Oc3cnc4[nH]ccc4c3)cc2[N+](=O)[O-])CC1
binding,,1 µM,50,CN(C)c1nccc(-c2cnn3ncccc23)n1
binding,competition with immobilised ligand,1 µM,67,Cc1nc(N2CC[C@@H](O)C2)ncc1-c1cc(C(F)(F)F)cc2[nH]ncc12
binding,,1 µM,79,C[C@@H]1CCN(c2nccc(-c3cnn4ncccc34)n2)C1
cell-free assay,competition with immobilised ligand,1 µM,98,Cc1cc(-n2nc(Cc3cc(F)cc(C(F)(F)F)c3)nc2C)ccc1C(N)=O
binding,competition with immobilised ligand,1 µM,100,O=C(Nc1c[nH]nc1C(=O)NC1CCNCC1)c1cc(F)cc(F)c1
